According to ChEMBL document CHEMBL4396954, “A click chemistry approach for the synthesis of cyclic ureido tethered coumarinyl and 1-aza coumarinyl 1,2,3-triazoles as inhibitors of Mycobacterium tuberculosis H37Rv and their in silico studies” (Bioorg Med Chem, 2019):
≈ marks a conversion by molar mass, not a printed value.

Legend:
[1] = test system: Mycobacterium tuberculosis; assay: Antitubercular activity against Mycobacterium tuberculosis H37Rv incubated for 5 days by microplate alamar blue assay; assay type: functional; conditions: 120 h
Outline: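 M. tuberculosis H37Rv grown with compound in microplate Alamar Blue assay; plates sealed and incubated at 37 °C for five days. A 1:1 mix of Alamar Blue reagent and 10% Tween 80 was then added, followed by another 24 h. Blue was scored as no growth and pink as growth. MIC was the lowest concentration preventing blue-to-pink change.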

HEK293 = assay: Cytotoxicity against HEK293 cells assessed as cell viability incubated for 48 hrs by MTT assay; assay type: cell-based; conditions: Homo sapiens, HEK293, 48 h
Outline: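 HEK293 cells seeded in 96-well plates and held overnight at 37 °C, 5% CO2, 95% humidity. Cells were treated with 500, 250, 125, 62.5, 31.25 and 15.625 (units not given) for 48 h, washed twice with phosphate buffer, then given MTT (5 mg/mL stock) for 4 h at 37 °C. Formazan was dissolved in DMSO and absorbance read at 570 nm.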

[2] = Chemical stability of compound in DMF at 5 x 10^-5 M incubated for 24 hrs by spectrometric analysis; assay type: physicochemical; conditions: 50 µM
Outline: (§1)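 Compound stock prepared in DMF, then diluted with DMF or with buffers of pH 6–8 to 5 × 10⁻⁵ M. Samples were kept at room temperature. UV absorption and fluorescence emission spectra were recorded and their patterns compared over 24 h and 72 h.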

[3] = Chemical stability of compound in pH 6 to 8 buffer at 5 x 10^-5 M incubated for 24 hrs by spectrometric analysis; assay type: physicochemical; conditions: pH 6, 24 h, 50 µM; outline: as §1
[4] = Chemical stability of compound in DMF at 5 x 10^-5 M incubated for 72 hrs by spectrometric analysis; assay type: physicochemical; conditions: 50 µM; outline: as §1
[5] = Chemical stability of compound in pH 6 to 8 buffer at 5 x 10^-5 M incubated for 72 hrs by spectrometric analysis; assay type: physicochemical; conditions: pH 6, 72 h, 50 µM; outline: as §1

| Compound | MIC [1] [µM] | IC50 (HEK293) [mM] | Stability [2] | Stability [3] | Stability [4] | Stability [5] |
| --- | --- | --- | --- | --- | --- | --- |
| Cc1ccc2c(Cn3cc(Cn4c(C)cc(=O)n(Cc5cn(Cc6cc(=O)oc7cc(C)ccc67)nn5)c4=O)nn3)cc(=O)oc2c1 | 79.1 (≈ 50 µg/mL) |  |  |  |  |  |
| Cc1cccc2c(Cn3cc(Cn4cnc5c4c(=O)n(C)c(=O)n5C)nn3)cc(=O)[nH]c12 | 116 (≈ 50 µg/mL) | 5.04 |  |  |  |  |
| Cc1cc(C)c2c(Cn3cc(Cn4cnc5c4c(=O)n(C)c(=O)n5C)nn3)cc(=O)oc2c1 | 111 (≈ 49.7 µg/mL) |  |  |  |  |  |
| Cc1cc(C)c2c(Cn3cc(Cn4c(=O)n(Cc5cn(Cc6cc(=O)oc7cc(C)cc(C)c67)nn5)c5ccccc54)nn3)cc(=O)oc2c1 | 2.39 (≈ 1.6 µg/mL) | 0.943 | Stable | Stable | Unstable | Unstable |
| Cc1cccc2c(Cn3cc(Cn4c(C)cc(=O)n(Cc5cn(Cc6cc(=O)[nH]c7c(C)cccc67)nn5)c4=O)nn3)cc(=O)[nH]c12 | 79.3 (≈ 50 µg/mL) | 1.15 |  |  |  |  |
| Cc1ccc2oc(=O)cc(Cn3cc(Cn4c(=O)n(Cc5cn(Cc6cc(=O)oc7ccc(C)cc67)nn5)c5ccccc54)nn3)c2c1 | 2.49 (≈ 1.6 µg/mL) | 3.58 | Stable | Stable | Unstable | Unstable |
| O=c1cc(Cn2cc(Cn3c(=O)n(Cc4cn(Cc5cc(=O)[nH]c6ccc(Cl)cc56)nn4)c4ccccc43)nn2)c2cc(Cl)ccc2[nH]1 | 2.35 (≈ 1.6 µg/mL) | 12.3 | Stable | Stable | Unstable | Unstable |
| COc1ccc2oc(=O)cc(Cn3cc(Cn4c(C)cc(=O)n(Cc5cn(Cc6cc(=O)oc7ccc(OC)cc67)nn5)c4=O)nn3)c2c1 | 75.2 (≈ 50 µg/mL) | 1.52 |  |  |  |  |
| O=c1cc(Cn2cc(Cn3c(=O)n(Cc4cn(Cc5cc(=O)[nH]c6ccccc56)nn4)c4ccccc43)nn2)c2ccccc2[nH]1 | 10.2 (≈ 6.25 µg/mL) |  | Stable | Stable | Unstable | Unstable |
| O=c1cc(Cn2cc(Cn3c(=O)n(Cc4cn(Cc5cc(=O)oc6ccc(Cl)cc56)nn4)c4ccccc43)nn2)c2cc(Cl)ccc2o1 | 18.3 (≈ 12.5 µg/mL) |  | Stable | Stable | Unstable | Unstable |
| COc1ccc2oc(=O)cc(Cn3cc(Cn4c(=O)n(Cc5cn(Cc6cc(=O)oc7ccc(OC)cc67)nn5)c5ccccc54)nn3)c2c1 | 4.64 (≈ 3.12 µg/mL) | 4.12 | Stable | Stable | Unstable | Unstable |
| COc1ccc2oc(=O)cc(Cn3cc(Cn4cnc5c4c(=O)n(C)c(=O)n5C)nn3)c2c1 | 55.6 (≈ 25 µg/mL) | 1.38 |  |  |  |  |
| NC(=O)c1cnccn1 [PYRAZINAMIDE] | 25.4 (≈ 3.12 µg/mL) |  |  |  |  |  |
| CN[C@@H]1[C@H](O[C@H]2[C@H](O[C@H]3[C@H](O)[C@@H](O)[C@H](N=C(N)N)[C@@H](O)[C@@H]3N=C(N)N)O[C@@H](C)[C@]2(O)C=O)O[C@@H](CO)[C@H](O)[C@H]1O [STREPTOMYCIN] | 10.7 (≈ 6.25 µg/mL) |  |  |  |  |  |
| O=c1cc(Cn2cc(Cn3c(=O)n(Cc4cn(Cc5cc(=O)oc6c5ccc5ccccc56)nn4)c4ccccc43)nn2)c2ccc3ccccc3c2o1 | 2.34 (≈ 1.67 µg/mL) | 3.13 | Stable | Stable | Unstable | Unstable |
| Cc1ccc2c(Cn3cc(Cn4c(=O)n(Cc5cn(Cc6cc(=O)oc7cc(C)ccc67)nn5)c5ccccc54)nn3)cc(=O)oc2c1 | 2.49 (≈ 1.6 µg/mL) | 3.52 | Stable | Stable | Unstable | Unstable |
| O=c1cc(Cn2cc(Cn3c(=O)n(Cc4cn(Cc5cc(=O)[nH]c6cc(Cl)ccc56)nn4)c4ccccc43)nn2)c2ccc(Cl)cc2[nH]1 | 2.35 (≈ 1.6 µg/mL) | 4.57 | Stable | Stable | Unstable | Unstable |
| COc1ccc2c(Cn3cc(Cn4c(=O)n(Cc5cn(Cc6cc(=O)oc7cc(OC)ccc67)nn5)c5ccccc54)nn3)cc(=O)oc2c1 | 2.37 (≈ 1.59 µg/mL) | 4.62 | Stable | Stable | Unstable | Unstable |
| Cc1cc(C)c2c(Cn3cc(Cn4c(C)cc(=O)n(Cc5cn(Cc6cc(=O)oc7cc(C)cc(C)c67)nn5)c4=O)nn3)cc(=O)oc2c1 | 75.7 (≈ 50 µg/mL) |  |  |  |  |  |
| CC(C)c1ccc2oc(=O)cc(Cn3cc(Cn4c(=O)n(Cc5cn(Cc6cc(=O)oc7ccc(C(C)C)cc67)nn5)c5ccccc54)nn3)c2c1 | 2.49 (≈ 1.73 µg/mL) | 3.2 | Stable | Stable | Unstable | Unstable |
| O=c1cc(Cn2cc(Cn3c(=O)n(Cc4cn(Cc5cc(=O)oc6ccc7ccccc7c56)nn4)c4ccccc43)nn2)c2c(ccc3ccccc32)o1 | 8.76 (≈ 6.24 µg/mL) | 1.13 | Stable | Stable | Unstable | Unstable |
| Cc1ccc2oc(=O)cc(Cn3cc(Cn4c(C)cc(=O)n(Cc5cn(Cc6cc(=O)oc7ccc(C)cc67)nn5)c4=O)nn3)c2c1 | 79.1 (≈ 50 µg/mL) | 1.28 |  |  |  |  |
| Cc1ccc2oc(=O)cc(Cn3cc(Cn4cnc5c4c(=O)n(C)c(=O)n5C)nn3)c2c1 | 115 (≈ 50 µg/mL) | 1.11 |  |  |  |  |
| Cc1cccc2c(Cn3cc(Cn4c(=O)n(Cc5cn(Cc6cc(=O)[nH]c7c(C)cccc67)nn5)c5ccccc54)nn3)cc(=O)[nH]c12 | 2.5 (≈ 1.6 µg/mL) | 4.34 | Stable | Stable | Unstable | Unstable |
| O=C(O)c1cn(C2CC2)c2cc(N3CCNCC3)c(F)cc2c1=O [CIPROFLOXACIN] | 9.43 (≈ 3.12 µg/mL) |  |  |  |  |  |
| Cc1ccc2c(Cn3cc(Cn4c(=O)n(Cc5cn(Cc6cc(=O)oc7c(C)c(C)ccc67)nn5)c5ccccc54)nn3)cc(=O)oc2c1C | 2.39 (≈ 1.6 µg/mL) | 3.43 | Stable | Stable | Unstable | Unstable |
